In article PMC9587871 (Asian Pacific Journal of Cancer Prevention : APJCP, 2022):
“And” between values parts separate entries of the source, which are not always exact repeats. Identical values can stand only once. Like-named read-outs stand apart in the source and are kept apart here.

How the values were obtained:
[1] = DPPH radical scavenging assay; details: 30 minutes incubations; n=4
[2] = test system: breast MCF7 cancer cell line; experiment: SRB antiproliferative assay, MCF7; type: cell-based
[3] = test system: colorectal HT29 cancer cell line; experiment: SRB antiproliferative assay, HT29; type: cell-based
[4] = test system: Leukaemia K562 cancer cell line; experiment: SRB antiproliferative assay, K562; type: cell-based
[5] = test system: LPS-induced NO production in RAW 264.7 macrophages (Nitric oxide synthase); experiment: Griess assay of LPS-induced NO production in RAW 264.7 macrophages; type: cell-based; details: read-out: NOS- IC50 value, LPS-prompted RAW264.7 macrophages, 24h incubations, n=4
How it was run: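 LPS-stimulated RAW264.7 macrophages exposed to the test compound; NO read by Griess assay. IC50 calculated within the tested dose range. Indomethacin used as reference. Data are mean ± SD of 4 independent replicates.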

With `O=C1O[C@H]([C@@H](O)CO)C(O)=C1O` [Ascorbic acid] the “DPPH radical scavenging IC50 value” [1] was “(21.83±1.10) μg/mL”.

Work on `N.N.[Cl][Pt][Cl]` [Cisplatin] yielded an IC50 ([2]; read-out: Cytotoxicity (as of %Control) IC50 value, MCF7, 72 h incubations, n=4) of 28.1 ± 4.4 µM, an IC50 ([2]; read-out: Cytotoxicity (as of %Control) IC50 value, MCF7, 72 h incubations, n=4, listed as cisplatin) of 28 µM and an IC50 ([3]; read-out: Cytotoxicity (as of %Control) IC50 value, HT29, 72 h incubations, n=4) of 45.1 ± 7.9 µM. It also gave an IC50 ([3]; read-out: Cytotoxicity (as of %Control) IC50 value, HT29, 72 h incubations, n=4, listed as cisplatin) of 45 µM, an IC50 ([4]; read-out: Cytotoxicity (as of %Control) IC50 value, K562, 72 h incubations, n=4, NI is lack of cytotoxicity within the tested 0.1-200 μg/mL range) of 180 ± 21 µM and an IC50 ([4]; read-out: Cytotoxicity (as of %Control) IC50 value, K562, 72 h incubations, n=4, NI is lack of cytotoxicity within the tested 0.1-200 μg/mL range, listed as cisplatin) of 180 µM.

In the case of `COc1ccc2c(c1)c(CC(=O)O)c(C)n2C(=O)c1ccc(Cl)cc1` [Indomethacin], the IC50 ([5]; Mus musculus, RAW264.7, 24 h) is reported as 120 µM and 42.8 µg/mL and the IC50 [5] is reported as 119 ± 3.02 µM.
